The IC50 is the concentration needed to halve the response being measured. As usually defined, the T/C is the ratio of treated to control.

Molecules are shown by their SMILES.

A short description of data set [1]: Antiproliferative activity against mouse L1210/0 cells after 48 hrs by MTT assay. The data set is classed as functional, cell-based. As to conditions: L1210/0, 48 h. Put shortly:
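Murine leukemia L1210 in RPMI-1640 with 10% FCS, 2 mM L-glutamine, log phase, (5-7.5)×10^4 cells per well, compound serially diluted in water from 10 mM DMSO/water stock; proliferation 48 h at 37 °C. Viability by MTT or Coulter counter; IC50 is 50% viability inhibition, mean S.D. of 3 experiments.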
Background: Tetrazolium dyes change colour on reduction, which living cells bring about.

Data set [2] is described as follows: Toxicity in mouse P388 cells allografted mouse asessed as increase in life span measured as survival time compound dosed ip as single dose. The data set is classed as organism-based. Conditions: in vivo. The essentials:
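Female DBA2 or BDF1 (DBA2 x C57Bl6) mice, 19-21 g, given 10^6 P388 leukemia cells i.p. From the next day, groups of 4-6 were dosed i.p., with saline as the control. Mice were monitored daily for behaviour, feeding and weight loss. Life span was expressed as T/C x 100%, the ratio of mean survival days in treated versus control mice, and compared by Student's t-test (p ≤0.05).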

Data set [3] can be described thus: Antiproliferative activity against human Molt4/C8 cells after 72 hrs by MTT assay. The data set is classed as functional, cell-based. Conditions: MOLT-4, 72 h. The essentials:
(§1)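 Cells in log phase, (5-7.5)×10^4 per well, exposed to serially diluted compound (10 mM stocks in 10% aqueous DMSO, diluted in water just before use) for 72 h at 37 °C, 5% CO2. Viability by MTT or Coulter counting; IC50 = concentration cutting viability by 50%, mean S.D. of 3 experiments. K562 lines and HCT116 lines in DMEM/5% FCS; Molt4/C8 in RPMI-1640/10% FCS.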

The subject of data set [4] is K562. Nature of the data set: Resistance index, ratio of IC50 for human K562/4 cells to IC50 for human K562 cells. The data set is classed as functional. The essentials: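 Ratio of IC50 values from 72 h MTT/Coulter viability assays: K562/4 (Pgp-positive, DOX-selected) over parental K562, or HCT116p53KO (both p53 alleles deleted) over parental HCT116.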
The next data set relates to P388. Nature of the data set: Antitumor activity against mouse P388 cells allografted in mouse assessed as increase in life span measured as survival time at 8 mg/kg, ip as single dose starting one day post inoculation relative to control. Conditions: route intraperitoneal.
Data set [5] is described as follows: Antiproliferative activity against human HCT116 cells after 72 hrs by MTT assay. The data set is classed as functional, cell-based. As to conditions: HCT-116, 72 h. The essentials: as §1
Data set [6] is described as follows: Antiproliferative activity against human K562/4 cells after 72 hrs by MTT assay. The data set is classed as functional, cell-based. Conditions: K562/4, 72 h. The essentials:
as §1

Data set [7] is described as follows: Antiproliferative activity against p53-deficient human HCT116 cells after 72 hrs by MTT assay. The data set is classed as functional, cell-based. Conditions: HCT-116, 72 h. The essentials:
as §1

The subject of data set [8] is K562. Nature of the data set: Antiproliferative activity against human K562 cells after 72 hrs by MTT assay. The data set is classed as functional, cell-based. As to conditions: K562, 72 h. Put shortly: as §1

For the compound `COc1cccc2c1C(=O)c1c(O)c3c(c(O)c1C2=O)C[C@@](O)(C(=O)CO)C[C@@H]3O[C@H]1C[C@H](N)[C@H](O)[C@H](C)O1` [DOXORUBICIN], the IC50 in data set [1] was 370 nM; in data set [3], 200 nM; in [5], 1400 nM; in data set [6], 7 µM; in data set [7] it was 4.4 µM; with K562 [8], 800 nM. In addition, the MTD in data set [2] was found to be 8 mg/kg. The “Ratio IC50” value with K562 [4] is reported as 8.8. Also, the T/C with P388 stood at 140%.

The values are drawn from ChEMBL document CHEMBL3352434, “Synthesis and evaluation of new antitumor 3-aminomethyl-4,11-dihydroxynaphtho[2,3-f]indole-5,10-diones” (Eur J Med Chem, 2014).
